Assay results reported in ChEMBL document CHEMBL1142876, “Non-carboxylic analogues of arylpropionic acids: synthesis, anti-inflammatory activity and ulcerogenic potential” (Eur J Med Chem, 2007).

What was measured:
[1] = test system: Rattus norvegicus; assay: Antiinflammatory activity against carrageenan-induced paw edema in Albino rat at 30 mg/kg body weight, sc; type: functional; conditions: route subcutaneous
Procedure, shortened: (§1)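 Rats from National Research Centre, acclimatised one week, 12 h light/dark, food and water ad libitum; groups of six. Right hind paw sub-plantar injection of 0.05 mL 1% carrageenan in saline. Drugs dissolved in DMSO, given subcutaneously; vehicle controls got DMSO. Paw volume measured before and 0.5, 1.5, 2, 3, 6, 8 h post-carrageenan; edema AUC by trapezoidal method, mean ± S.E.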

[2] = test system: Rattus norvegicus; assay: Toxicity assessed as ulcerogenic effect in Albino rat at 30 mg/kg, po twice a day after 3 days; type: organism-based; parameters: dose 30 mg/kg, route oral; conditions: in vivo, 72 h
Procedure, shortened: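 Male albino rats, 150–200 g, fasted 12 h (water ad libitum), six per group. Oral dosing in two equal doses of 30 mg/kg at 0 and 12 h for three successive days; controls received 1% gum acacia orally. Killed with diethyl ether 6 h after final dose; stomach opened along greater curvature, saline-washed, examined under 3× lens for hyperemia, haemorrhage or ulcer. % ulceration = ulcer-bearing animals/group total ×100.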

[3] = test system: Rattus norvegicus; assay: Antiinflammatory activity against carrageenan-induced paw edema in Albino rat at 200 mg/kg body weight, sc; type: functional; conditions: route subcutaneous; procedure, shortened: as §1

SMILES	Activity [1] [%]	Activity [2] [%]	Activity [3] [%]
CC(C)Cc1ccc(C(C)c2nnc(Nc3ccc(Br)cc3)[nH]2)cc1 (centres undefined)	69.52	33.3	
CC(c1ccc(-c2ccccc2)c(F)c1)c1nnc(Nc2cccc(Cl)c2)[nH]1 (centres undefined)	69.65	0	
COc1ccc2cc(C(C)c3nnc(Nc4cccc(Cl)c4)[nH]3)ccc2c1 (centres undefined)	66.8	0	
COc1ccc2cc(C(C)c3nnc(Nc4ccc(Br)cc4)[nH]3)ccc2c1 (centres undefined)	69.67		
CC(C)Cc1ccc(C(C)c2nnc(Nc3cccc(Cl)c3)[nH]2)cc1 (centres undefined)	70.86		
CC(c1ccc(-c2ccccc2)c(F)c1)c1nnc(Nc2ccc(Br)cc2)[nH]1 (centres undefined)	68.36	0	
CC(C)Cc1ccc(C(C)c2nnc3sc(S)nn23)cc1 (centres undefined)	72.1		
C[C@]12CCC(=O)C=C1CC[C@@H]1[C@@H]2[C@@H](O)C[C@@]2(C)[C@H]1CC[C@]2(O)C(=O)CO [HYDROCORTISONE]			73.39
CC(C)Cc1ccc(C(C)C(=O)O)cc1 (centres undefined) [IBUPROFEN]	86.07		
COc1ccc2c(c1)c(CC(=O)O)c(C)n2C(=O)c1ccc(Cl)cc1 [INDOMETHACIN]		100	
